PolyA inh: inhibitors of polyadenylation in S. cerevisiae; S. cerevisiae SKY197-pL101 polyadenylation reporter, beta-gal luminescence; efflux-impaired pdr1/pdr3 knockout yeast; score 100 = 6 SD above DMSO; activity score, % at 12 µM; 300,000 tested, 0.02% active;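 active = lowest replicate activity score at least 50, where 100 means six control SD above control mean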;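 note: yeast exposed to compound for 9 h at 30 °C; higher score means more reporter readthrough which indicates perturbed polyadenylation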
AHR act: human AHR activation; P35869; AHR-responsive luciferase reporter cells, luminescence; activation, % at 5 µM; 320,000 tested, 2.5% active; AID 2796; in the data active = activation above about 47%;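 note: 0% = vehicle wells and 100% = reference agonist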
UCH37 DUB inh: inhibitors of human deubiquitinating enzyme UCH37 | Q9Y5K5 | purified proteasome/UCH37, Ub-AMC cleavage fluorescence | inhibition, % (concentration not given with the values) | 330,000 tested, 0.33% active | AID 588478;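 active = mean inhibition over replicate wells above about 20%, limit read from the data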;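 note: 0% = compound-free wells with enzyme and 100% = wells lacking proteasome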
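Material: human UCH37 enzyme supplied as purified proteasome complex. Measure: % inhibition of Ub-AMC cleavage fluorescence. Medium: pH 7.4 Tris-HCl (50 mM) with ovalbumin, ATP-MgCl2, DTT. Times: 30 min preincubation with enzyme, 25 min cleavage at room temperature. Detection: AMC fluorescence intensity at 355/460 nm.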
A3G deaminase: inhibitors of human APOBEC3G DNA deaminase; Q9HC16; recombinant A3G, ssDNA deamination FAM/TAMRA fluorescence; inhibition, % at 20 µM; 330,000 tested, 0.28% active;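 active = inhibition of at least 40% at 20 µM, with no more than 30% in the related APOBEC3A deaminase screen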;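 note: plate controls were DMSO wells with A3G for no effect and wells lacking A3G enzyme for full effect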
Target sequence (Q9HC16 whole entry, looked up): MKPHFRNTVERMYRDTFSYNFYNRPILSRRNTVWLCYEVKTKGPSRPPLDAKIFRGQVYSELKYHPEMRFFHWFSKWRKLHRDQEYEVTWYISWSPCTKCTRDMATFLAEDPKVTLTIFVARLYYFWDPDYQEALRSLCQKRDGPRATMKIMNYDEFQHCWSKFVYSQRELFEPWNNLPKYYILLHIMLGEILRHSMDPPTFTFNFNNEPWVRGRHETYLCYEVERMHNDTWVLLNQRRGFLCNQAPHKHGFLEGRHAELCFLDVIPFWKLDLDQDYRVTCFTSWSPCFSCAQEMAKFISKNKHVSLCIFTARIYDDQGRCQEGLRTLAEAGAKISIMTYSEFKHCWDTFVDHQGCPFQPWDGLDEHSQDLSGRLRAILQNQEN
A3A deaminase: blocks human APOBEC3A ssDNA deamination; P31941; recombinant A3A, FAM/TAMRA ssDNA deamination fluorescence; inhibition, % at 20 µM; 330,000 tested, 0.41% active;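 active = at least 40% inhibition at 20 µM here, with at most 30% in a related deaminase screen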;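 note: plate controls were A3A with DMSO for no effect and wells lacking A3A enzyme for full effect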
Target sequence (P31941 whole entry, looked up): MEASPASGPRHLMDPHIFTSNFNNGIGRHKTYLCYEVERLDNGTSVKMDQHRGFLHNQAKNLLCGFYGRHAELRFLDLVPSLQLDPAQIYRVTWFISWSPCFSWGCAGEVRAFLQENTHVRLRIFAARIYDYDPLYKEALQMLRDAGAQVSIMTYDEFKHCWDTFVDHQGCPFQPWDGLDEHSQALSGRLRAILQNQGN
Arr AP2 block: human beta-arrestin and AP2 interaction inhibition; inhibition, % at 10 µM; 340,000 tested, 0.31% active; FITC-arrestin peptide / GST-AP2 beads, flow cytometry; AP2 beta2 appendage carries R879A mutation; AID 504490;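 active = inhibition above a set limit, near 3 SD of compounds lacking own fluorescence, cut at about 54% in these data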;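 note: plate controls were DMSO wells for no effect and 5 µM unlabelled arrestin peptide for full effect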
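System: GST-tagged AP2 beta2-adaptin appendage (R879A) on 4 µm glutathione beads / Reagent: FITC-arrestin peptide, 50 nM / Detection: HyperCyt-sampled flow cytometry, FL1 channel, ex 488/em 535 nm / Timing: 12 min plus 1 h, RT / Buffer or medium: PBS plus Tween 20 (0.05%) and BSA (0.1%)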
APOBEC3A confirm: confirmation of human APOBEC3A DNA deaminase inhibitors | shares compounds with A3A deaminase | recombinant A3A, ssDNA deaminase UDG fluorescence assay | inhibition, % at 20 µM | 1,400 tested, 63% active | AID 493151;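 active = inhibition reaching a set limit, 80% of the first screen's cutoff, at 20 µM in any replicate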;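 note: plate controls were DMSO wells with A3A for no effect and wells lacking A3A enzyme for full effect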
UDG ctr A3A: inhibits UDG, flagging false APOBEC3A inhibitors; shares compounds with A3A deaminase; UDG counterscreen, FAM/TAMRA uracil oligo fluorescence; inhibition, % at 20 µM; 1,000 tested, under 10 active; AID 504714; call rule not given here
Numbers without * were called inactive; u = inconclusive; x = no result given. This is a sample that favours compounds with a hit; in the whole collection about 3.4% have one here.

SMILES	PolyA inh	AHR act	UCH37 DUB inh	A3G deaminase	A3A deaminase	Arr AP2 block	APOBEC3A confirm	UDG ctr A3A
CC1CCN(Cc2c(O)ccc3c2O/C(=C\c2ccco2)C3=O)CC1	-31	0	0	4	97*	17	36*	-5
Cc1cc(Br)ccc1SCC(=O)OCC(=O)NCc1ccco1	6	1	7	22	59*	7	43*	x
COc1ccc(N(C(=O)/C=C/c2ccc(OC)c(OC)c2)C2=CC3CCC(C2)N3C)cc1 (stereo unspecified)	11	0	3	-1	0	3	x	x
NC(=S)Nn1c(-c2ccccc2)nc2ccccc2c1=O	1	0	0	-3	42*	-4	2	-3
O=C(NN=Cc1cc2c(cc1Br)OCO2)c1c[nH]c2ccccc12	x	x	3	x	x	x	x	x
Cc1ccc(C)c(SCC(=O)OCC(=O)c2ccco2)c1	4	-2	1	15	54*	-9	51*	-2
Cc1cc(C)nc(SCc2nnc(SCC(=O)Nc3ccc(Cl)c(C(F)(F)F)c3)o2)n1	-8	1	0	-2	70*	-4	-3	19
O=C(NCC1COc2ccccc2O1)c1cc(S(=O)(=O)N2CCOCC2)c(Cl)cc1Cl (stereo unspecified)	x	x	1	4	42*	-3	1	x
CCOC(=O)c1c(/N=C/c2ccccc2O)sc2c1CCC2	22	5	x	-4	98*	22	-3	-2
O=C(NN=Cc1cccc([N+](=O)[O-])c1)C1COc2ccccc2O1 (stereo unspecified)	x	x	5	x	x	x	x	x
C/C(=N\NC(=O)CN1CCCCC1)c1ccccc1O	-7	9	x	11	40*	24	20	x
CC1CC(C)(C)OC(C[N+]2(C)CCCCC2)O1 (stereo unspecified)	-1	-2	4	20	49*	-17	77*	3
O=C(Nc1ccc(F)cc1)C1CCCN(c2cnccn2)C1 (stereo unspecified)	-4	9	-16	22	2	17	x	x
Cc1c(Cl)cccc1NC(=O)CCC(=O)NN=Cc1ccco1	x	x	5	x	x	x	x	x
CN(C)C=Nc1cc(=O)[nH]c(=O)n1C	x	x	-2	x	x	x	x	x
CC(=O)Oc1cccc(C2C3=C(CC(C)(C)CC3=O)Nc3ccccc3N2C(C)=O)c1 (stereo unspecified)	-4	0	-1	4	-4	26	x	x
O=C(COc1ccc(Cl)cc1)OCC(=O)N1CCCC1	-2	-2	2	-4	55*	0	-1	3
CC(=NNS(=O)(=O)c1ccc(Br)cc1)c1ccc2c(c1)OCO2	x	x	2	x	x	x	x	x
COc1ccc(N2CCN(C(=O)Cc3ccc(S(=O)(=O)N4CCOCC4)s3)CC2)cc1	-1	2	1	10	49*	41	25	x
O=C(Cc1csc(N2CCOCC2)n1)NN=Cc1ccc(O)c(O)c1O	x	x	6	x	x	x	x	x
Cc1ccc2nc(C)c3c(c2c1)COC3	19	-4	-4	-5	62*	-1	0	4
Cc1nc2ccc(NC(=O)C3COc4ccccc4O3)cc2s1 (stereo unspecified)	11	2	0	16	49*	20	60*	2
O=C(Nc1nc2ccccc2[nH]1)c1ccc([N+](=O)[O-])cc1	23	-3	1	-7	0	-4	x	x
CCn1nc(NC(=O)c2ccccc2)c2cc3cccc(C)c3nc21	-12	28	-95	7	2	-13	x	x
Cc1nc(SCCOc2ccc(F)cc2)c2ccccc2n1	1	-5	2	15	51*	-6	76*	6
SMILES	PolyA inh	AHR act	UCH37 DUB inh	A3G deaminase	A3A deaminase	Arr AP2 block	APOBEC3A confirm	UDG ctr A3A
CC1(C)Oc2ccc3ccc(=O)oc3c2C(/C=N/O)=C1Cl	3	1	x	8	67*	-3	54*	-2
Cc1nn(C)c(C)c1C=NO	x	x	-1	x	x	x	x	x
NC(Cc1nc2ccccc2s1)=NO	x	x	6	x	x	x	x	x
COc1cc(NC(=S)NC2CC(C)(C)NC(C)(C)C2)cc(OC)c1	-4	2	0	-6	-4	10	x	x
CC12CCC(C[N+](C)(C)C1)C2(C)C (stereo unspecified)	-6	0	-3	20	65*	-45	69*	-2
CCN1CCN(c2ccc(S(=O)(=O)N3CCOCC3)cc2NC(=O)c2ccc(Cl)cc2Cl)CC1	19	-2	2	4	45*	-7	24	x
CCN1CCN(S(=O)(=O)c2ccc(Cl)c(C(=O)Nc3ccccc3N3CCOCC3)c2)CC1	26	-1	5	4	53*	-10	57*	-1
CC[n+]1c(C)cc(C)n1-c1ccccc1	10	-1	6	14	93*	-45	75*	3
CCN1CCN(S(=O)(=O)c2ccc(Cl)c(C(=O)Nc3cc(Cl)ccc3N3CCOCC3)c2)CC1	17	19	2	28	54*	26	58*	0
COCCN(CC(=O)Nc1cccc(C)c1C)C(=O)CN1C(=O)NC2(CCCCC2)C1=O	x	-1	2	6	41*	-14	49*	1
O=C(O)CCC(=NNc1ccc([N+](=O)[O-])cc1S(=O)(=O)N1CCOCC1)c1cccs1	x	x	8	x	x	x	x	x
COc1ccccc1C(=O)NN=C(C)CC(=O)Nc1ccccn1	x	x	1	x	x	x	x	x
CCOc1cc(C=NNc2nc(Nc3ccccc3)nc(N3CCOCC3)n2)ccc1OC(=O)c1ccco1	x	x	3	x	x	x	x	x
COc1ccccc1NC(=O)NCc1ccc2c(c1)OCO2	-2	x	1	-2	-1	x	x	x
O=C(O)c1ccc(COc2ccc(/C=N/NC(=O)c3cccs3)cc2)cc1	11	0	x	17	51*	2	4	x
CCN1CC(=NS(=O)(=O)N=C2CN(CC)C(=O)N2CC)N(CC)C1=O	x	x	2	x	x	x	x	x
CN(C)c1cccc(C(=O)OCc2cc(=O)oc3cc(O)ccc23)c1	u	0	-68	19	74*	40	75*	-2
Cc1nc2ccccc2c(=O)n1N=Cc1ccccc1	x	x	0	x	x	x	x	x
Cc1cccc(C(=O)Nc2ccc(C(=O)NN=Cc3cccc(C)n3)cc2)c1	x	x	4	x	x	x	x	x
O=Cc1cn(-c2ccccc2)nc1-c1cc2c(ccc3ccccc32)oc1=O	x	3	-72	-8	77*	2	-5	6

Compound activity deposited in PubChem BioAssay by several laboratories.
